Experimental findings from PubChem BioAssay are described below.

Activity calls are given as the source filed them.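 Rule for the calls, unless noted: active = inhibition at or above 50% relative to wild type and mutant plate controls; inactive = inhibition below 50%.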

A word on the inhibition: it is the change of the read-out against control, counted positive when it falls.

The nature of assay [1]: inhibitors of TNFa-induced NFkB p65 translocation, primary screen, imaging, HUVEC, MLSMR starter and 10KST1 sets (AID 438;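 active = inhibition above 20% together with a positive visual image hit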;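 note: compound added about 3h40 before a 20 min TNFalpha stimulation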;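 for inhibition: signal is the nuclear over cytoplasmic p65 intensity ratio per well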). The settings on record: HUVEC TNFa-induced p65 nuclear translocation; cell count: measured here: nuclei count (cytotoxicity indicator), at 2.08 µM; inhibition: at 2 µM, stronger effect = higher value, 0% TNFa-plus-vehicle, 100% no-TNFa wells.
Assay [2] is described as follows: inhibitors of E-selectin induction by TNFa, primary screen, imaging, HUVEC, immunofluorescence, MLSMR starter and 10KST1 sets (AID 487;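 active = visually confirmed hit in the image check and inhibition above 20%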;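 for inhibition: signal is fraction of cell area covered by stained E-selectin grains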;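 for nuclei count: 100% = median nuclei count of all wells on the same plate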). Conditions: HUVEC TNFalpha-induced E-selectin immunofluorescence imaging, at 2 µM; inhibition: stronger effect = higher value; nuclei count: measured here: cell number, toxicity.
The nature of assay [3]: DUSP6 inhibitors restoring Erk phosphorylation by chemical complementation, primary imaging in DUSP6-transfected HeLa (AID 609;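 active = compounds giving at least 50% inhibition in the cell-based MKP-3 phosphatase rescue imaging test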;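 for inhibition: phospho-Erk level distribution per well compared with pooled transfected vehicle control wells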). The settings on record: HeLa MKP-3 transfected, phospho-Erk imaging KS statistic, at 10 µM, cells stimulated with TPA for 15 min.
In assay [4] the target is Dual specificity protein phosphatase 6 (Homo sapiens) (UniProt Q16828). The description is as above. Conditions: HeLa MKP-3 transfected, phospho-Erk imaging KS statistic; at 10 µM; stronger effect = higher value; cells stimulated with TPA for 15 min.
Dual specificity protein phosphatase 6 (Homo sapiens), sequence (Q16828 whole entry, looked up): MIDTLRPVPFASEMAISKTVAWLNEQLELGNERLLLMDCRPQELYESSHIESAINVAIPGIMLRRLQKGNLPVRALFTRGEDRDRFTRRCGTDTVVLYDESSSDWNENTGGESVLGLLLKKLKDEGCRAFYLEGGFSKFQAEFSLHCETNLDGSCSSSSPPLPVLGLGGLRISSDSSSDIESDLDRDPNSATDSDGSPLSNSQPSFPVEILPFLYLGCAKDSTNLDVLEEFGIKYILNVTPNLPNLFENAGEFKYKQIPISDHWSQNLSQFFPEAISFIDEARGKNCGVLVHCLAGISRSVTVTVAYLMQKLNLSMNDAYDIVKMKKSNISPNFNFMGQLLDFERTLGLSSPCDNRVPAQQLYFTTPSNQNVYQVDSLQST
In assay [5] the target is Voltage-gated potassium channel subunit beta-2 (Rattus norvegicus) (UniProt P62483). Kind of assay: KvBeta enzyme negative modulators, primary screen, biochemical, NADPH fluorescence (AID 622;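 active = fluorescence slope higher than the sample average by over 3 SD, cut at about -0.22 in these data, passing the limit was not always enough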;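 note: slope of raw intensity against log time taken from 70 to 1610 s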). Conditions: recombinant KvBeta, 4-cyanobenzaldehyde reduction, at 10 µM, stronger effect = higher value.
Voltage-gated potassium channel subunit beta-2 (Rattus norvegicus), sequence (P62483 whole entry, looked up): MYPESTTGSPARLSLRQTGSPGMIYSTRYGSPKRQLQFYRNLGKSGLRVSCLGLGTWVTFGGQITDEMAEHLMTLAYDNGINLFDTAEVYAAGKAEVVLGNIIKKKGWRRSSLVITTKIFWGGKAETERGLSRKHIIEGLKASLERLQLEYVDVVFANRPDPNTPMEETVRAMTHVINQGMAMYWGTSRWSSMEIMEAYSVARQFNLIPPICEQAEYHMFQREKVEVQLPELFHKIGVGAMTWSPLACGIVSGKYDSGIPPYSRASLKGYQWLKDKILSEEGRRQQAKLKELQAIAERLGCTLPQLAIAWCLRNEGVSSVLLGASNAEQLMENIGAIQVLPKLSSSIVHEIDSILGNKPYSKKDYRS
The target is the same in assay [6]. Kind of assay: KvBeta positive modulators, primary screen, biochemical, NADPH fluorescence (AID 623;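 active = NADPH fluorescence slope more negative than the mean of all samples by about 3 SD, 99.7% confidence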;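 note: fluorescence intensity change per second fitted from 20 to 320 s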). The settings on record: Recombinant KvBeta, NADPH fluorescence decrease slope, 10 min; at 10 µM; stronger effect = lower value.
For assay [7], the target named is Muscarinic acetylcholine receptor M4 (Homo sapiens) (UniProt P08173). Kind of assay: compounds altering M4/GIRK thallium flux, either direction, primary screen, M4 allosteric agonist project, cell-based, HEK293 M4/GIRK, BTC-AM (AID 625;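 active = fluorescence slope after compound addition differing from the mean of all tested samples at 99.7% confidence, mostly higher but some lower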;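 note: thallium influx through GIRK channels coupled to M4 in HEK293 cells with BTC-AM dye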). Conditions: at 10 µM, actives lie on both sides. The gist of the method: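 Material: M4/GIRK1/GIRK2 stable HEK293 cell line. Medium: pH 7.3 thallium assay buffer. Dosing: single compound concentration, 10 µM final. Schedule: 1 h dye loading, 2 min kinetic read. Measured by: kinetic fluorescence with BTC-AM dye. Read-out: post-addition slope, 15–24 s, of baseline-normalized fluorescence. Benchmarks: carbachol and DMSO controls.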
Muscarinic acetylcholine receptor M4 (Homo sapiens), sequence (P08173 whole entry, looked up): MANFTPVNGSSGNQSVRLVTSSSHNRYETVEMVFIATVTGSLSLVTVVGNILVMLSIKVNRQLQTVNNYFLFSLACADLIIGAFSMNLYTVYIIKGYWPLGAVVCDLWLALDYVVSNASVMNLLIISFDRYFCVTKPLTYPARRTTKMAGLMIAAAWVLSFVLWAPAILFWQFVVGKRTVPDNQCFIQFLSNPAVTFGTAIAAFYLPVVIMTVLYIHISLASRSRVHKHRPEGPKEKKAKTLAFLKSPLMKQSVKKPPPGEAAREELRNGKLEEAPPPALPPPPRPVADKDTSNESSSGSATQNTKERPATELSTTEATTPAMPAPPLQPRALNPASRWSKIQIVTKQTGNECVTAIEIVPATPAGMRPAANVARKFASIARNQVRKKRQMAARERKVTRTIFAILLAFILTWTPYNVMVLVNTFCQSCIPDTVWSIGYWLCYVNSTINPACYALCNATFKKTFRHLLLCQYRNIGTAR

Assay [8] can be described thus: inhibitors of larval lipid processing in zebrafish, primary screen, whole organism, PED6 fluorescence, gall bladder and intestine (AID 686;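 active = a full or partial loss of lipid-probe fluorescence in the fish gall bladder, intestine or both, judged by eye; inactive = no fluorescence loss, or compound toxic to the fish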;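 note: larvae 5 to 7 days old with five fish per well; signal comes from phospholipase A2 cleavage of quenched PED6 carried via bile; overnight exposure to compound and PED6 before scoring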). The settings on record: Zebrafish larvae PED6 lipid processing, fluorescence scoring; screened at 20 µM (by protocol). The gist of the method:
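System: live zebrafish larvae aged 5-7 days, whole organism; measure: graded gall bladder and intestinal fluorescence inhibition per well; incubation: overnight exposure; reagent: ingested quenched lipid PED6 at 100 nM; signal: By-eye fluorescence microscopy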

The nature of assay [9]: inhibitors of Chlamydomonas gravitaxis, primary screen, whole organism, Chlamydomonas reinhardtii, WT vs cilia-less mutant, absorbance, 96-well (AID 463189).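 Note: 0% = wild type cc124 cells in DMSO and 100% = ciliumless bld1 mutant cells.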 Conditions: OD600 absorbance, 2 days, at 10 µM, stronger effect = higher value.
Setting [10] is: measured here: cell density z-score.
The mark [11] stands for this setting: measured here: nuclear c-Myc green intensity z-score.
The mark [12] stands for this setting: measured here: nuclear pErk red intensity z-score, stronger effect = higher value.

Take `O=C(CSc1nc2ccccc2c(=O)n1CC1CCCCC1)N1CCOCC1`: the cell count in assay [1] was found to be 369. For the same molecule, the inhibition is -5.3% (inactive) in assay [1], -6.6% (inactive) in [2], 7.42% (inactive) in assay [4] and -8.49% (inactive) in [9]. The molecule further came in with a nuclei count in [2] of 136%. Also, the z-score in assay [3] (setting [10]) was -0.271; in assay [3] (setting [11]) it was -0.657; in assay [3] (setting [12]) it was -0.609. The fluorescence slope was -0.465 (inactive) in [5] and 0.00433 (inactive) in assay [7]. Further, in assay [6], the NADPH fluorescence slope was -8.1e-05 (inactive). The call in assay [8] was inactive.

Regarding `Cc1ccc(N(CC(O)CN(C)C)S(=O)(=O)c2ccccc2)cc1` (stereo unspecified), the cell count in [1] is 587. For the same molecule, the inhibition is -9.4% (inactive) in assay [1], 6.4% (inactive) in [2], -4.59% (inactive) in [4] and 11.5% (inactive) in [9]. This molecule displayed a nuclei count in assay [2] of 192%. The z-score was 1.28 in assay [3] (setting [10]), -0.151 in [3] (setting [11]) and 0.0736 in assay [3] (setting [12]). The fluorescence slope is -0.384 (inactive) in assay [5] and 0.00579 (inactive) in [7]. For the same molecule, the NADPH fluorescence slope in [6] was -7.3e-05 (inactive). Further, the result in [8] was inactive.

For the molecule `COc1cc(Cn2ccnc2)c(OC)cc1Cn1ccnc1`, the cell count in assay [1] was found to be 588. Besides, the inhibition in assay [1] was 0.1% (inactive); in [2] it was -64% (inactive); in assay [4], 1.63% (inactive); in assay [9], 10.7% (inactive). Moreover, the nuclei count in assay [2] came to 154%. The z-score in assay [3] (setting [10]) was 0.988; in assay [3] (setting [11]) it was 1.55; in [3] (setting [12]) it was 0.136. The fluorescence slope is -0.422 (inactive) in assay [5] and 0.0052 (inactive) in assay [7]. Further, in assay [6], the NADPH fluorescence slope was -0.000118 (inactive). Moreover, the result in assay [8] was inactive.

Take `O=C(O)CCCC(=O)N1CCN(C(c2ccccc2)c2ccccc2)CC1`: the cell count in assay [1] was 593. For the same molecule, the inhibition in assay [1] was 2% (inactive); in assay [2], 16.4% (inactive); in [4], -9.53% (inactive); in [9], -16% (inactive). In assay [2], this molecule registered a nuclei count of 93.4%. Besides, the results for the z-score in assay [3] (setting [10]), in [3] (setting [11]) and in [3] (setting [12]) were 0.508, 0.369 and -2.19, respectively. The results for the fluorescence slope in [5] and in assay [7] were -0.501 (inactive) and 0.00548 (inactive), respectively. In addition, the NADPH fluorescence slope in assay [6] is -2.2e-05 (inactive). Moreover, the call in assay [8] was inactive.

On to `CCOC(=O)C(C(=O)OCC)N(C#N)c1nc(SC)nc(N(C)C)n1`, for which, in assay [1], the cell count came out at 607. The inhibition in [1] was -2.8% (inactive); in [2] it was 42.8% (inactive); in [4], 33.3% (inactive); in assay [9], -15.2% (inactive). The nuclei count in [2] came out at 86.4%. Besides, the z-score is -3.26 in assay [3] (setting [10]), 2.37 in assay [3] (setting [11]) and 4.3 in [3] (setting [12]). The fluorescence slope is -0.457 (inactive) in [5] and 0.00538 (inactive) in assay [7]. For the same molecule, the NADPH fluorescence slope in assay [6] is -5e-05 (inactive). The call in assay [8] was inactive.

Take `Cn1c(NCCCO)nc2c1c(=O)n(Cc1ccccc1F)c(=O)n2C`: the cell count in assay [1] worked out at 691. In addition, the inhibition was -14.5% (inactive) in assay [1], -160% (inactive) in assay [2], 1.9e-07% (inactive) in [4] and 7.04% (inactive) in assay [9]. This molecule also returned a nuclei count in assay [2] of 167%. Further, the results for the z-score in assay [3] (setting [10]), in assay [3] (setting [11]) and in [3] (setting [12]) were -0.594, -1.48 and 0.588, respectively. Further, the fluorescence slope is -0.512 (inactive) in [5] and 0.00567 (inactive) in assay [7]. For the same molecule, the NADPH fluorescence slope in [6] was -3.1e-05 (inactive). Further, in assay [8], the molecule was classed as inactive.

On to `CC(C)Cc1nc(N2CCN(C(=O)Cc3ccccc3)CC2)c(C#N)c2c1COC(C)(C)C2`, for which the cell count in assay [1] worked out at 601. Also, the inhibition in assay [1] is -8.9% (inactive); in assay [2], -80.2% (inactive); in assay [4], 9.07% (inactive); in assay [9] it was 13.3% (inactive). In assay [2], this molecule had a nuclei count of 153%. Besides, the z-score in assay [3] (setting [10]) is -0.132; in assay [3] (setting [11]), -0.0812; in [3] (setting [12]), -0.136. The fluorescence slope in [5] was -0.453 (inactive); in assay [7] it was 0.00471 (inactive). For the same molecule, the NADPH fluorescence slope in [6] is -0.000102 (inactive). Besides, in assay [8], the molecule was called inactive.
